# Screening results as filed in PubChem.
# KCNK9 block = KCNK9 potassium channel inhibitors, primary screen, HEK293 cells, thallium flux | 310,000 compounds, 1.2% hits | Potassium channel subfamily K member 9 (Homo sapiens), Q9NPC2 | FluxOR thallium flux fluorescence; active compounds read low | AID 488922, 2010 | B-score at 10 µM;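 active means ratio B-score over 3 SD below the library mean, with starting fluorescence within 5 SD of its mean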;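 further: negative B-score means less thallium flux so channel inhibition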
# Target sequence (Q9NPC2 whole entry, looked up): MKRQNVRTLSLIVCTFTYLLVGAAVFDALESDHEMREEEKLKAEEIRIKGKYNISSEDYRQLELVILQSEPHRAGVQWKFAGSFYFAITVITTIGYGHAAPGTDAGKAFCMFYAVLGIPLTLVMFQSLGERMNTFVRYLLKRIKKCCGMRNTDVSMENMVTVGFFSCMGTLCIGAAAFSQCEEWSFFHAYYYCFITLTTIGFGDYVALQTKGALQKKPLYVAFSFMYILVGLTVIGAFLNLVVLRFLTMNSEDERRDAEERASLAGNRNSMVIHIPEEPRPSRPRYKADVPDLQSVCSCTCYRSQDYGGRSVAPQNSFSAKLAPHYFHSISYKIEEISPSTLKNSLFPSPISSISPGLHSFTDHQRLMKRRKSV
# KCNQ1 act = potentiators or activators of KCNQ1 channel, primary screen, cell-based, thallium flux, high-throughput. Potassium voltage-gated channel subfamily KQT member 1 (Homo sapiens), P51787. CHO-K1 KCNQ1, thallium flux FluxOR fluorescence; active compounds read high. B-score at 10 µM. 310,000 compounds, 0.35% hits. AID 2648, 2010;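 active means fluorescence ratio B-score, a plate-corrected score, at least three library SD, with initial intensity B-score within 5 SD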
#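 assay system = KCNQ1-transfected CHO-K1 cells | medium = assay buffer with matched DMSO | probe or stimulus = depolarizing K+/Tl+ stimulus, K2SO4 and Tl2SO4 each 12.5 mM in 5x stock | dosing = single dose | incubation = dye 90 min, compound 20 min, room temperature | detection = kinetic FluxOR fluorescence, 10 s baseline plus 110 s post-stimulus | evaluation = ratio B score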
# hERG rescue = hERG rescue from dofetilide block, primary screen, cell-based, CHO-hERG, FluxOR thallium flux, dofetilide IC70; Voltage-gated inwardly rectifying potassium channel KCNH2 (Homo sapiens), Q12809; dofetilide IC70 present; activation (rescue from dofetilide block), less the hit threshold, % at 10 µM; 310,000 compounds, 0.51% hits; AID 1511, 2009;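 active means activation above the mean of controls blocked by dofetilide plus 5 SD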;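 further: thallium influx through hERG after potassium depolarization seen as dye fluorescence rise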
# KCNQ1 inh = inhibitors of human KCNQ1 channel, primary screen, cell-based, thallium flux, high-throughput; Potassium voltage-gated channel subfamily KQT member 1 (Homo sapiens), P51787; CHO-K1 KCNQ1, FluxOR thallium flux fluorescence; active compounds read high; B-score at 10 µM; 310,000 compounds, 1.3% hits; AID 2642, 2010;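 active means compounds whose thallium flux B-score, printed positive for inhibition, exceeds three library SD while starting fluorescence stays within three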;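 further: channel opened by potassium depolarization with thallium stimulus after 20 min compound exposure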
# KCNK3 block = human KCNK3 channel inhibitors, primary screen, CHO cells, FluxOR thallium flux, B-score. Potassium channel subfamily K member 3 (Homo sapiens), O14649. FluxOR fluorescence; active compounds read low. B-score at 10 µM. 340,000 compounds, 0.84% hits;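 active means B-score under library mean minus 4 SD, starting fluorescence ratio at most library mean plus 5 SD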;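 further: more negative B-score means stronger inhibition of thallium flux through KCNK3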
# KCNQ1 inh valid = KCNQ1 potassium channel inhibitors, confirmation, cell-based, Tl flux, duplicate | shares compounds with KCNQ1 inh | KCNQ1 cell line, FluxOR thallium flux fluorescence | inhibition, % at 10 µM | 1,600 compounds, 93% hits;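 active means primary screen active, with duplicate mean exceeding buffer control mean plus 3 SD of buffer wells, cut at about 28% in these data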;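 further: 0% = buffer control ratio and 100% = XE991 inhibitor control ratio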
# CHO KCNQ1 ctr = thallium flux effects in parental CHO cells, counter-screen for KCNQ1 inhibitor project, cell-based, Tl flux; shares compounds with KCNQ1 inh; parental CHO-K1, FluxOR thallium flux fluorescence ratio; active compounds read low; zero means no signal rise above baseline; fluorescence ratio (Tl flux) at 10 µM; 1,600 compounds, 21% hits; AID 588366, 2011;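 active means mean of duplicate thallium-flux fluorescence ratios in parental host cells more than 5 SD below the buffer control mean, cut at about 0.38 in these data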;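 further: ratio is peak minus minimum fluorescence divided by baseline fluorescence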
# KCNQ1 ephys val = KCNQ1 channel inhibitors, confirmation, orthogonal assay, cell-based, automated electrophysiology. calls only at 10 µM. 490 compounds, 20% hits. KCNQ1-CHO cells, automated patch clamp current. AID 624120, 2012. shares compounds with KCNQ1 inh;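 active means KCNQ1 current drop exceeding 3 SD of negative control wells, seen in both duplicate runs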;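 further: steady state current during a 2 s step from -80 to +40 mV; negative values mean current inhibition and positive values mean potentiation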
# KCNQ2 inh = KCNQ2 channel inhibition, selectivity assay for KCNQ1 inhibitor project, cell-based. inhibition, % at 10 µM. 1,600 compounds, 71% hits. shares compounds with KCNQ1 inh. KCNQ2 cells, FluxOR thallium flux fluorescence;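 active means mean percent inhibition of the KCNQ2 thallium signal more than 5 SD above the buffer-only control wells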;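 further: KCNQ2 expressed in CHO cells; 0% = buffer control wells and 100% = XE-991 inhibitor control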
# KCNQ1 KCNE1 spec = KCNQ1/KCNE1 channel inhibition, selectivity assay for KCNQ1 inhibitor project, CHO-K1 cells, thallium flux, FluxOR; shares compounds with KCNQ1 inh; 1,600 compounds, 77% hits; inhibition, % at 10 µM; FluxOR thallium flux fluorescence;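 active means mean percent inhibition of duplicate wells above the buffer-only control mean plus 3 SD of those controls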;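 further: 0% = buffer only wells and 100% = XE-991 inhibitor control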
# An asterisk follows results filed as active; i = inactive; . = no result shown; + = active, no number. An excerpt weighted towards active compounds, which were near 3.1% of everything screened.
SMILES,KCNK9 block,KCNQ1 act,hERG rescue,KCNQ1 inh,KCNK3 block,KCNQ1 inh valid,CHO KCNQ1 ctr,KCNQ1 ephys val,KCNQ2 inh,KCNQ1 KCNE1 spec
CCOC(=O)[C@@H]1[C@H]2COc3ccc(Br)cc3[C@@H]2N2C(=O)N(c3cccc(Cl)c3)C(=O)[C@@]12C,.,.,.,.,i,.,.,.,.,.
CCCc1cc(NCc2ccccn2)n2nc(C)c(-c3ccccc3)c2n1,i,i,-16.3,8*,i,55.5*,0.419,.,108.3%*,83.5%*
CC(OC(=O)c1cc(=O)[nH]c2ccccc12)C(=O)NC1CCCCC1C (stereo not given),i,i,-7.7,i,i,.,.,.,.,.
Oc1ccc(-c2n[nH]c(C(F)(F)F)c2-c2ccccc2)c(O)c1,i,i,-20.5,8*,i,156.0*,0.371*,.,i,181.5%*
CCOc1ccc(/C=N/O)cc1,i,i,-6.4,i,i,.,.,.,.,.
COc1ccc(NC(=O)CN2C(=O)NC3(CCCC3)C2=O)cc1OC,i,i,-4.6,i,i,.,.,.,.,.
NC1=NC[C@H](c2ccccc2)N1CCCCC1CCCCC1,i,i,-14.8,9*,i,116.5*,0.396,+,120.3%*,87.5%*
Cc1csc2ncnc(NC3CCN(Cc4ccccc4)CC3)c12,i,i,-17.0,8*,i,26.0*,0.532,.,i,57.0%*
COC(=O)c1cc(NC(=O)Cc2ccc(OC)cc2)cc(C(=O)OC)c1,i,i,-12.9,i,i,.,.,.,.,.
COc1ccc(Nc2cc(C(=O)N3CCc4ccccc4C3)c3ccccc3n2)c(OC)c1,i,i,-13.6,7*,i,135.0*,0.419,i,129.7%*,175.5%*
CSc1ccc(S(=O)(=O)N2c3ccccc3CC2C)cc1 (stereo not given),i,i,-9.8,6*,i,104.5*,0.434,+,99.0%*,142.0%*
O=C(Nc1cccc(Cl)c1)OCCN1CCN(Cc2ccccc2)CCC1=O,i,i,-17.2,11*,i,69.5*,0.486,.,99.0%*,46.5%*
CCOC(=O)c1ccc(NC(=S)NCCc2ccccc2F)cc1,i,i,-16.7,8*,i,84.5*,0.446,.,77.0%*,50.5%*
CCCCn1c(N)c(N(CC(C)C)C(=O)CCC2CCCCC2)c(=O)[nH]c1=O,i,i,-13.3,i,i,.,.,.,.,.
CCOc1cc(C=C2C(=O)c3ccccc3C2=O)ccc1OCC(=O)Nc1ccc(C)cc1,i,i,2.7,i,i,.,.,.,.,.
CCOc1ccc(OCCCC(=O)N2CCN(S(=O)(=O)c3ccccc3C#N)CC2)cc1,.,.,.,.,i,.,.,.,.,.
O=C(C1COc2ccccc2O1)N1CCN(Cc2ccc(Br)cc2F)CC1 (stereo not given),i,i,-7.5,8*,i,60.5*,0.479,.,107.7%*,80.0%*
O=C(Nc1ccon1)c1cc(-c2ccccc2)nc2ccccc12,.,.,.,.,i,.,.,.,.,.
Cc1ccnc2nc(C(=O)OCC(=O)N(Cc3ccccc3)C(C)(C)C)nn12,.,.,.,.,i,.,.,.,.,.
Cc1nc(N2CCN(c3ccccn3)CC2)c2c(C)c(C(=O)Nc3ccc(Br)cc3C)sc2n1,i,i,-12.8,7*,i,82.5*,0.446,.,98.0%*,103.5%*
CCOC(=O)C1=C(C)Nc2nnnn2C1c1ccccc1Cl (stereo not given),.,.,.,.,i,.,.,.,.,.
Cc1ccc(S(=O)(=O)Oc2ccccc2[N+](=O)[O-])cc1,.,.,.,.,i,.,.,.,.,.
Cc1cccc(OCc2nc(C#N)c(N3CC(C)CC(C)C3)o2)c1 (stereo not given),i,i,-11.1,8*,-11.8*,103.0*,0.376*,.,i,103.5%*
COc1cc(OC)cc(C(=O)Nc2ccc(S(=O)(=O)Nc3nc(C)cc(C)n3)cc2)c1,i,i,-10.9,i,i,.,.,.,.,.
CCOc1ccc(C(=O)NNC(=O)CN2C(=O)C3CC=CCC3C2=O)cc1OC (stereo not given),.,.,.,.,i,.,.,.,.,.
SMILES,KCNK9 block,KCNQ1 act,hERG rescue,KCNQ1 inh,KCNK3 block,KCNQ1 inh valid,CHO KCNQ1 ctr,KCNQ1 ephys val,KCNQ2 inh,KCNQ1 KCNE1 spec
CCOc1ccc(CN(C)Cc2cc(=O)oc3c(C)c(C)ccc23)cc1OC,.,.,.,.,i,.,.,.,.,.
CCC(C)n1c(SCC(=O)N(CC)c2c(N)n(Cc3ccccc3)c(=O)[nH]c2=O)nc2ccccc2c1=O (stereo not given),.,.,.,.,i,.,.,.,.,.
c1ccc(Cn2nnnc2C(c2cccnc2)N2CCN(C3CCCCC3)CC2)cc1 (stereo not given),i,i,-11.5,8*,i,39.0*,0.474,.,64.0%*,37.5%*
Cc1nnc2ccc(Oc3ccc(-c4ccccc4)cc3)nn12,i,i,-17.3,9*,i,67.0*,0.468,.,i,i
O=C(Nc1ccc(Br)cc1)Nc1cnccn1,i,i,-11.0,7*,i,0.0,0.564,.,i,i
COc1ccc2c(c1)c(C(=O)N/N=C/c1ccc(OC)c(OC)c1)c(C)n2C,i,i,-3.5,i,i,.,.,.,.,.
COC(=O)c1c(C)oc2ccc(N(C(=O)c3ccncc3)S(=O)(=O)c3ccc(C)cc3C)cc12,i,i,-11.0,9*,i,135.0*,0.389,i,126.7%*,131.0%*
